Laboratory results published in paper PMC4545405 (ACS chemical biology, 2013).
Like-named read-outs stand apart in the source and are kept apart here.

Assays:
[1] = biological target: PelD (Pseudomonas aeruginosa, UniProt A0A0H2ZD98); assay: DRaCALA / DRaCALA-HTS inhibition of 32P-cdiGMP binding to PelD; settings: for fraction bound of 32P-cdiGMP to PelD in DRaCALA-HTS: NCC1 library screen, cutoff 3 standard deviations below the average
[2] = biological target: T1, WspR (Pseudomonas aeruginosa, UniProt Q9HXT9); assay: DRaCALA inhibition of 32P-cdiGMP binding to WspR
[3] = test system: PDE (RocR, PvrR, FimX) or PilZ (Alg44, PA3353) proteins; assay: DRaCALA inhibition of 32P-cdiGMP binding to PDE and PilZ proteins; parameters: species or system P. aeruginosa; settings: Eb 50 μM
Summary of the method: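 Purified protein was mixed with ³²P-cdiGMP in the presence of 50 μM test compound or DMSO, then spotted on nitrocellulose. Spots were imaged by phosphorimager. Fraction bound = corrected bound-ligand intensity ÷ total spot intensity.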

[4] = biological target: T1, WspR; assay: WspR DGC activity assay by TLC; format: biochemical; settings: for DGC activity of wild-type WspR (inhibition): 50 μM; for WspR activity after DTT treatment of preincubated WspR: with DTT
[5] = test system: WspR with C49A substitution; assay: DGC activity assay of C49A WspR; format: biochemical, Pseudomonas aeruginosa; settings: 50 μM
Summary of the method: (§1)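 Purified WspR point mutants (C49A, C240A, or AxxA at the RxxD I-site), expressed from cloned alleles. Diguanylate cyclase activity measured by thin-layer chromatography (TLC) with test compound or cdiGMP at 50 μM, against a DMSO control. Compounds were dissolved in DMSO.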

[6] = test system: WspR with C240A substitution; assay: DGC activity assay of C240A WspR; format: biochemical, Pseudomonas aeruginosa; settings: 50 μM
Summary of the method: as §1

[7] = test system: AxxA WspR (RxxD I-site abolished); assay: DGC activity assay of AxxA WspR; format: biochemical, Pseudomonas aeruginosa; settings: 50 μM
Summary of the method: as §1

[8] = test system: P. aeruginosa PA14; assay: Growth curves; format: cell-based, Pseudomonas aeruginosa; settings: 50 μM, LB, 37 °C, 16 hours, vs DMSO
Summary of the method: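 P. aeruginosa PA14 grown overnight in LB at 37 °C with shaking, then subcultured in LB with 50 μM test compound or 2% DMSO alone. Grown with shaking at 37 °C for 16 h. A600 read every 5 minutes.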

[9] = test system: P. aeruginosa PA14 overexpressing DGCs; assay: Swim motility assay of PA14 overexpressing DGCs; format: cell-based, Pseudomonas aeruginosa; settings: for change in swimming motility compared to the DMSO control: PA14 overexpressing PA0847, IPTG; for change in swimming motility compared to the DMSO control / increase in swimming diameter compared to the DMSO control: 50 μM
[10] = test system: PA14 pMMB-WspR; assay: Crystal violet pellicle assay, DGC-dependent biofilm formation; format: cell-based, Pseudomonas aeruginosa; settings: IPTG-induced WspR, static incubation 30 °C, 16 hours
[11] = test system: PA14 ΔretS; assay: Crystal violet pellicle assay, DGC-independent biofilm formation; format: cell-based, Pseudomonas aeruginosa
[12] = biological target: Alg44 (Pseudomonas aeruginosa, UniProt Q9HY69); assay: DRaCALA / DRaCALA-HTS binding of 32P-cdiGMP to Alg44; settings: for Kd: Kd of Alg44 binding to 32P-cdiGMP
Chain of Alg44 (Q9HY69 whole entry): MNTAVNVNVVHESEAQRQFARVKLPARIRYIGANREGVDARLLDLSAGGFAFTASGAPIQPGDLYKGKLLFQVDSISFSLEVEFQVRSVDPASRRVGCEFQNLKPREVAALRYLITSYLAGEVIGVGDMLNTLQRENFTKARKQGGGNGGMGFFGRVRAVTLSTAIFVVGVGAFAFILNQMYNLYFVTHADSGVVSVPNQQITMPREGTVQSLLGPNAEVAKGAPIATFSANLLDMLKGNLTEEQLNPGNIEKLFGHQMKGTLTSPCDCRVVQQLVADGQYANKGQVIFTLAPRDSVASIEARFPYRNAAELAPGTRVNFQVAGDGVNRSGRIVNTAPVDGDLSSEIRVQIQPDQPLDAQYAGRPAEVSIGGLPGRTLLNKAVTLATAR

[13] = PA14 overexpressing PA1107, IPTG
[14] = PA14 overexpressing PA1120, IPTG
[15] = PA14 overexpressing PA1727, IPTG

Structure (SMILES)	reduction of 32P-cdiGMP binding to PDE or PilZ proteins [3]	DGC activity of wild-type WspR (inhibition) [4]	WspR activity after DTT treatment of preincubated WspR [4]	DGC activity of C49A WspR (inhibition) [5]	DGC activity of C240A WspR (inhibition) [6]	DGC activity of AxxA WspR (inhibition) [7]	growth of P. aeruginosa PA14 [8]	change in swimming motility compared to the DMSO control [9]	increase in swimming diameter compared to the DMSO control [9, 13] [fold]	increase in swimming diameter compared to the DMSO control [9, 14] [fold]	increase in swimming diameter compared to the DMSO control [9, 15] [fold]	increase in swimming diameter compared to the DMSO control ([9]; PA14 overexpressing WspR, IPTG) [fold]	reduction of biofilm formation compared to the DMSO control [10]	DGC-independent biofilm formation [11]	fraction bound of 32P-cdiGMP to PelD in DRaCALA-HTS [1]	also measured
O=C1c2ccccc2[Se](=O)N1c1ccccc1 (centres unmarked) [EbO, ebselen oxide]	did not reduce	inhibited	returned WspR activity to the level of the DMSO control	still susceptible to inhibition	completely refractory	no longer inhibited	No difference in growth	no change in swimming motility	4	3.4	1.3	2.5	~ 40%	Neither Eb nor EbO reduced biofilm formation		reduction of cdiGMP binding to PelD ([1]; compared to the DMSO control, Eb 50 μM): ~ 60%; IC50 ([1]; read-out: IC50 for PelD (inhibition of cdiGMP binding), DRaCALA): 5 ± 2 µM; IC50 for WspR (inhibition of cdiGMP binding) ([2]; DRaCALA): did not show inhibition; reduction of cdiGMP binding to WspR ([2]; compared to the DMSO control, Eb 50 μM, no preincubation): ~ 30%; reduction of 32P-cdiGMP binding to WspR after preincubation ([2]; preincubation of WspR for 30 minutes before addition of 32P-cdiGMP): 86%; reduction of WspR activity (velocity) ([4]; 10 μM GTP, inhibitor 50 μM): 87%; reversal of cdiGMP-mediated repression of swimming, concentration dependence ([9]; PA14 overexpressing PA3702, IPTG, different concentrations): at a lower concentration
Nc1nc2c(ncn2[C@@H]2O[C@@H]3COP(=O)(O)O[C@H]4[C@@H](O)[C@H](n5cnc6c(=O)[nH]c(N)nc65)O[C@@H]4COP(=O)(O)O[C@H]3[C@H]2O)c(=O)[nH]1 [cdiGMP, cyclic-di-GMP]		inhibited		still susceptible to inhibition	inhibited	no longer inhibited									no binding was observed	average fraction bound of 32P-cdiGMP to Alg44 with cdiGMP competitor ([12]; 384-well plate, 25 μM unlabeled cdiGMP): 0.007±0.005; Kd ([12]; 384 well format, HTS-DRaCALA): 0.239 ± 0.007 µM; Kd ([12]; fraction bound in individual reaction mixtures): 0.38 ± 0.02 µM
O=c1c2ccccc2[se]n1-c1ccccc1 [Eb, ebselen]	≤ 25%	inhibited	returned WspR activity to the level of the DMSO control	still susceptible to inhibition	completely refractory	no longer inhibited	No difference in growth	no change in swimming motility	3.4	2.5	1.1	2	~ 40%	Neither Eb nor EbO reduced biofilm formation	below the positive cutoff of 3 standard deviations below the average	IC50 [1]: 5 ± 2 µM; inhibition at 50 µM ([1]; read-out: reduction of cdiGMP binding to PelD): 80%; IC50 [2]: 13.6 ± 0.5 µM; inhibition at 50 µM ([2]; read-out: reduction of cdiGMP binding to WspR): 90%; inhibition at 50 µM ([4]; read-out: reduction of WspR activity (velocity)): 87%; WspR velocity at varying substrate and Eb concentrations ([4]; varying substrate concentrations): reduced WspR velocity in a concentration dependent manner
